# Tests used:
# [1] = AUC (0 to infinity) in CD-1 mouse at 2 mg/kg, iv administered as single bolus dose by LC-MS/MS analysis; format: ADME, organism-based; set-up: time infinity, dose 2 mg/kg, route intravenous; conditions: plasma
# In short: (§1)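 Single 2 mg/kg IV bolus via lateral tail vein to male CD-1 mice. Mice euthanized at 0.083–24 h, 3 per time point (27 animals); cardiac-puncture blood into heparin on ice, plasma spun at 4 °C and immediately extracted with acetonitrile/0.1% formic acid plus IS, LC-MS/MS. Noncompartmental CL = Dose/AUC0–inf, t1/2 = 0.693/k, Vss from AUMC/AUC, MRT = Vss/CL.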
# [2] = Fraction unbound in CD-1 mouse liver microsomes after 7 hrs by equilibrium dialysis method; format: ADME
# In short: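 Equilibrium dialysis of 0.25 mg/mL mouse liver microsomes in phosphate buffer against PBS, 7 h at 37 °C, 5% CO2, test compound 0.1, 0.5 or 2 µM, triplicate; LC-MS/MS; fraction unbound = buffer/microsome concentration.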
# [3] = Mean residence time in CD-1 mouse at 2 mg/kg, iv administered as single bolus dose by LC-MS/MS analysis; format: ADME, organism-based; set-up: dose 2 mg/kg, route intravenous; conditions: in vivo; in short: as §1
# [4] = Volume of distribution at steady state in CD-1 mouse at 2 mg/kg, iv administered as single bolus dose by LC-MS/MS analysis; format: ADME, organism-based; set-up: dose 2 mg/kg, route intravenous; conditions: in vivo, read-out: Vdss; in short: as §1
# Plasma [5] = experiment: Drug metabolism in CD-1 mouse plasma assessed as maximum intrinsic clearance for hydrolysis metabolite formation by LC-MS/MS analysis; format: ADME, cell-free
# In short: (§2)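 Mouse plasma depletion kinetics at 37 °C, substrate range 0.0023–5 µM, up to 3 h; samples quenched into acetonitrile/tolbutamide, LC-MS/MS. CLint per concentration from t1/2; apparent Vmax and Km fitted by nonlinear regression to Michaelis-Menten, formation rate simulated from fit; mean of two replicates.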
# [6] = In vitro half life in CD-1 mouse plasma at 0.83 uM by LC-MS/MS analysis; format: ADME, cell-free
# In short: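 Screening stability: compound at 0.83 µM in mouse plasma at 37 °C, up to 3 h; timed aliquots quenched into acetonitrile with tolbutamide IS, centrifuged, LC-MS/MS; half-life from depletion, CLint = (0.693/t1/2)/plasma concentration.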
# [7] = Half life in CD-1 mouse at 2 mg/kg, iv administered as single bolus dose by LC-MS/MS analysis; format: ADME, organism-based; set-up: dose 2 mg/kg, route intravenous; conditions: in vivo; in short: as §1
# [8] = Ratio of drug level in blood to plasma in CD-1 mouse at 1 uM treated 20 mins after amide hydrolysis inhibitor DFP challenge measured after 1 hr by LC-MS/MS analysis; format: ADME; conditions: whole blood
# In short: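 Fresh whole blood pre-incubated 20 min with 100 µM DFP, warmed to 37 °C, spiked to 1 µM, incubated 1 h, then plasma separated; reference plasma spiked at 1 µM. Extracted with 6 volumes acetonitrile/IS, LC-MS/MS; ratio = reference plasma peak area / treated plasma peak area.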
# [9] = Drug metabolism in CD-1 mouse NADPH-fortified liver microsomes assessed as hydrolysis metabolite formation rate by LC-MS/MS analysis; format: ADME
# In short: (§3)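 Mouse liver microsomes 0.25 mg/mL in 0.1 M phosphate pH 7.4, with or without 1 mM NADPH, substrate 0.0023–5 µM; sampling to 40 min into acetonitrile/IS, LC-MS/MS depletion. Hydrolysis Vmax/Km solved from no-NADPH incubations, then NADPH-dependent constants; metabolite formation rate simulated from fitted constants; duplicates.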
# [10] = Fraction unbound in CD-1 mouse plasma after 7 hrs by equilibrium dialysis method; format: ADME, cell-free
# In short: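 Mouse plasma pre-treated 20 min with 100 µM DFP to block hydrolysis, spiked at 0.1, 0.5 or 2 µM, equilibrium dialysis against PBS for 7 h at 37 °C, 5% CO2, triplicate; matrix-matched samples extracted with acetonitrile/IS, LC-MS/MS; fu = buffer/plasma concentration.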
# [11] = Drug metabolism in CD-1 mouse liver microsomes assessed as hydrolysis metabolite formation rate by LC-MS/MS analysis; format: ADME; in short: as §3
# [12] = Plasma clearance in CD-1 mouse at 2 mg/kg, iv administered as single bolus dose by LC-MS/MS analysis; format: ADME, organism-based; set-up: dose 2 mg/kg, route intravenous; in short: as §1
# Plasma [13] = experiment: Drug metabolism in CD-1 mouse plasma assessed as hydrolysis metabolite formation rate by LC-MS/MS analysis; format: ADME, cell-free; in short: as §2
structure (smiles),measurement,setting,value
CC(C)NC(=O)[C@H]1CC[C@@H](n2/c(=N/C(=O)c3cc(F)cc(Cl)c3)[nH]c3ccc(CN4CCC(C(C)(C)O)CC4)cc32)CC1,AUC(0-inf),[1],1530 nM·h
same,fraction unbound at 7 h,[2],0.22
same,MRT,[3],2.56 h
same,Vd,[4],5.47 L/kg
same,CL,Plasma [5],2.09 uL/min.ml
same,half-life at 0.83 µM,[6],8.2 h
same,half-life,[7],2.08 h
same,"blood plasma ratio at 1 h, 1 µM",[8],0.9
same,Vmax(app),[9],279 pmol/min/mg
same,Km,[9]; read-out: Km(app),1.9 µM
same,fraction unbound at 7 h,[10],0.011
same,Vmax(app),[11],2.49 pmol/min/mg
same,Km,[11]; read-out: Km(app),0.053 µM
same,clearance,[12],2.14 L/h/kg
same,Vmax(app),Plasma [13],0.305 pmol/min/mL
same,Km,Plasma [13]; read-out: Km(app),0.146 µM
